PfHsp90 set2: growth inhibition of PfHsp90-expressing yeast, primary screen, antimalarial PfHsp90 inhibitor project, S. cerevisiae, BacTiter-Glo luminescence, single point, set 2. BacTiter-Glo ATP, 48 h; yeast lacking PDR1 and PDR3 efflux regulators. inhibition, % at 9.4 µM. 0.32% of 310,000 active;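 active = every replicate shows inhibition above about 80%, whatever the replicate mean, limit read from the data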
MLL AF4-AF9 inh: inhibitors of AF4 peptide binding to AF9, primary screen, biochemical, AlphaScreen, biotin-AF4 peptide, FLAG-AF9, single point; Protein AF-9 (Homo sapiens), P42568; inhibition, % at 10 µM; 0.47% of 350,000 active; AID 651704, 2012;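 active = every replicate reaching a set inhibition limit, whatever the replicate mean, cut at about 25% in these data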
Target sequence (P42568 whole entry, looked up): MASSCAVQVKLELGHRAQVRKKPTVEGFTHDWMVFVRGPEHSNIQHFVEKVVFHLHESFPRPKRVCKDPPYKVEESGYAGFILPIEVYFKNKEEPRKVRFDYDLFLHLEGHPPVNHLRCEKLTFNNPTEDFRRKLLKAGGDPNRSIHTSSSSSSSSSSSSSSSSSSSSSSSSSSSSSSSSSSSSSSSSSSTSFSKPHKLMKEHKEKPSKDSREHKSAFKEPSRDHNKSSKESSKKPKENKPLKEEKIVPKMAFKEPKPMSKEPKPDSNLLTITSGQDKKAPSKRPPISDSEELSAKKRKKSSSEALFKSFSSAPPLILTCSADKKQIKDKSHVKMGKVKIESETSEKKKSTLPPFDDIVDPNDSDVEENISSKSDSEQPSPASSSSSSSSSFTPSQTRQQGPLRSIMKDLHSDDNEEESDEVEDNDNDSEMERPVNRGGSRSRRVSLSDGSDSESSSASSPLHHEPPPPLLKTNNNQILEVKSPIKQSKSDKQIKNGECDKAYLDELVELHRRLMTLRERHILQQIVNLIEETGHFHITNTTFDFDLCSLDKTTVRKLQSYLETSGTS
rRNA inh HTS: reduced GFP signal of wild-type E. coli, primary screen, bacterial rRNA inhibitor project, GFP/RFP fluorescence, OD600, single point; E. coli WT GFP vs humanized-ribosome RFP mutants, 24 h; hits give low values; DMSO median 0, no signal -100; GFP signal change (wild-type ribosome), % (no concentration beside the values); 1.6% of 350,000 active; AID 720706, 2013;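 active = significant combined selectivity score with lowered wild-type GFP, culture density cut under 30%, mutant RFP and density less affected; inactive = any of these conditions unmet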
DENV2 CPE rescue: inhibitors of DENV2 cytopathic effect, primary screen, cell-based, plate reader, single concentration. DENV2-infected cells, cytopathic effect rescue. CPE inhibition, % at 9.99 µM. AID 651640, 2012. 1.7% of 350,000 active; in the data active = CPE inhibition above about 20%, passing the limit was not always enough; tested in BHK-21 cells
S100A4 MyoIIA: inhibitors of S100A4-myosin IIA peptide binding, primary screen, biochemical, fluorescence polarization, TAMRA-MyoIIA peptide | inhibition, % at 10.7 µM | 0.14% of 360,000 active | AID 652163, 2013;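 active = mean inhibition of at least 70% across replicates, with every replicate also reaching that level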
Target sequence (P26447 whole entry, looked up): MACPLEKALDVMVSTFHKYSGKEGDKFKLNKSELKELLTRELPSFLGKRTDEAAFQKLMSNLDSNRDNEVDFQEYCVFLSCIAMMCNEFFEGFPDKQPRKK
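Test system: S100A4 monomer protein; Medium: HEPES pH 7.2 with CaCl2, KCl, NaCl, DTT, Triton; Probe or stimulus: TAMRA-labelled myosin IIA heavy-chain peptide probe, 5 nM; Doses: one dose per compound; Times: polarization read 5 min after assay mix addition, stable 5–60 min; Benchmarks: neutral control DMSO, positive control TFP.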
Cneo AK release: Cryptococcus neoformans cell lysis inducers, primary screen, AK release luminescence, single concentration; AID 651654, 2012; C. neoformans lysis, adenylate kinase release luminescence, 4 h; normalised: neutral wells 0, clomiphene wells 100; lysis activity, % at 15 µM; 0.2% of 360,000 active;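 active = mean lysis activity across replicates of at least 80%, whatever share of replicates individually reach that level; inactive = mean lysis activity below 80%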
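Schedule: static 4 h at 37 °C with compound, 1 h detection; system: C. neoformans cells; benchmarks: Clomiphene as positive control; buffer or medium: fresh YPD medium; measure: luminescence rise reflecting yeast cell lysis; measured by: luminescent adenylate kinase detection reagent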
A number is an active result; 0 = inactive; ? = inconclusive; - = not tested or not shown. Only some compounds are listed: those with a hit (about 3.2% of all), similar ones and a draw of the others.

SMILES	PfHsp90 set2	MLL AF4-AF9 inh	rRNA inh HTS	DENV2 CPE rescue	S100A4 MyoIIA	Cneo AK release
COc1ccc(NC(=O)c2cc(C3CCCCN3C(=O)c3cc(C(C)(C)C)nn3C)on2)c(C)c1 (configuration not stated)	-	0	0	48.0	0	0
C[C@@H]1CN([C@H](C)CO)C(=O)c2cc(NS(=O)(=O)c3ccc(F)cc3)ccc2O[C@@H](C)CCCCO[C@H]1CN(C)Cc1ccc2c(c1)OCO2	-	0	0	0	0	0
Cc1ccc(S(=O)(=O)Nc2ccccc2CNc2ccc(Br)cn2)cc1	0	-	-	-	-	-
COCCNC(=O)CS(=O)Cc1nc(-c2ccc(Cl)cc2)oc1C (configuration not stated)	0	0	0	64	0	0
C=CC#CC[N+]1(CC#Cc2ccccc2)CCOCC1	0	97	0	0	0	-
CC=Cc1ccc2n(c1=O)C[C@@H]1[C@@H](CO)[C@H](C(=O)N3CCc4ccccc4C3)N(C(=O)COC)[C@H]21 (mixture of isomers)	-	0	0	0	0	-
CCC(=O)NC(c1ccc(OC)cc1)c1cc(Cl)c2cccnc2c1O (configuration not stated)	0	0	0	0	0	-
C=CCn1cc(C(=O)N2CCN(CC)CC2)c(=O)c2cc(S(=O)(=O)N(CC)CC)ccc21	0	44.9	0	?	0	0
CCCNC(=O)C[C@@H]1C[C@@H]2c3cc(NC(=O)C4CCC4)ccc3O[C@@H]2[C@@H](CO)O1	-	0	0	0	0	0
Cc1oc2ccc(OCc3ccc(Cl)cc3)cc2c1C(=O)O	0	0	0	0	0	0
O=C(COC(=O)C1CC(=O)N(Cc2ccco2)C1)Nc1ccccc1[N+](=O)[O-] (configuration not stated)	0	0	0	0	0	0
COc1ccc(S(=O)(=O)Nc2ccc3c(c2)C(=O)N([C@@H](C)CO)C[C@H](C)[C@@H](CN(C)S(=O)(=O)c2ccccc2)OCCCC[C@@H](C)O3)cc1	-	-	0	0	0	-
Cc1cc2c(cc1C)CSC(c1c(O)ccc3ccccc13)SC2	100.0	-	-	-	-	0
CCCNC(=O)C[C@H]1CC[C@@H]2[C@H](COC[C@H](O)CN2C(=O)CC)O1	-	0	0	82.8	0	0
CO[C@H](CN(C)S(=O)(=O)c1ccc(C)cc1)[C@@H](C)CN(C(=O)Nc1ccccc1F)[C@H](C)CO	-	0	0	30.5	0	0
CO[C@H]1CN(C)C(=O)c2ccc(NS(=O)(=O)CC(F)(F)F)cc2OC[C@H](C)N(CCC(F)(F)F)C[C@@H]1C	-	0	0	0	0	-
CC(C)(C)NC(=S)Nc1cccc(C(F)(F)F)c1	0	0	-48.5	0	0	0
COCC(=O)Nc1ccc2c(c1)OC[C@@H](C)N(C(=O)NC(C)C)C[C@H](C)[C@@H](OC)CN(C)C2=O	-	-	0	-	-	-
O=C(Nc1ccccc1F)N[C@H]1CC[C@H](CCNC(=O)C2CCC2)O[C@H]1CO	-	0	0	0	0	0
Cc1ccc(CNCc2cc(Cl)ccc2O)cc1	0	0	0	88	0	0
C[C@@H]1CN([C@@H](C)CO)C(=O)c2cc(NC(=O)Nc3ccc(C(F)(F)F)cc3)ccc2O[C@@H]1CN(C)C(=O)NC1CCCCC1	-	0	0	101	0	0
C[C@@H]1CN([C@@H](C)CO)C(=O)c2cc(NC(=O)Cc3ccccc3)ccc2O[C@H]1CN(C)S(=O)(=O)c1cn(C)cn1	-	0	0	0	0	0
C[C@@H]1CN([C@H](C)CO)C(=O)c2cc(NC(=O)CCN3CCOCC3)ccc2O[C@@H]1CN(C)Cc1ccncc1	-	0	0	0	0	0
O=C(Nc1nnc(SCc2ccc(F)cc2)s1)c1ccccn1	101	0	0	0	0	-
COc1cccc(/C=N/Nc2snc(SC)c2C#N)c1	0	-	-	-	-	-
SMILES	PfHsp90 set2	MLL AF4-AF9 inh	rRNA inh HTS	DENV2 CPE rescue	S100A4 MyoIIA	Cneo AK release
CCN(CC)C(=O)C1CCN(Cc2ccc(OCc3ccccc3)cc2)CC1	0	0	0	27.6	0	0
CCOc1ccc(N(C)S(=O)(=O)c2cc(-c3cc(C)no3)ccc2OC)cc1	0	0	-37.1	0	0	0
C[C@@H]1CN([C@@H](C)CO)C(=O)c2cc(NC(=O)Nc3cccc4ccccc34)ccc2O[C@@H]1CN(C)C(=O)Nc1ccc(C(F)(F)F)cc1	-	0	0	0	0	0
Cc1ccc(C(=O)c2coc3cc([N+](=O)[O-])c(O)c([N+](=O)[O-])c23)cc1	0	0	-48.3	0	0	-
O=C(N/N=C/c1cc(Br)c(O)c(Br)c1O)c1ccc2c(c1)OCCO2	0	0	-19	0	0	0
Cc1ccccc1-c1ccc([C@H]2[C@H]3CN(C(=O)Cc4ccccn4)CC(=O)N3[C@H]2CO)cc1	-	0	0	0	0	-
Cc1noc(C)c1S(=O)(=O)N(C)C[C@H]1OCCCC[C@@H](C)Oc2ccc(NS(=O)(=O)c3ccc(F)cc3)cc2C(=O)N([C@@H](C)CO)C[C@@H]1C	-	-	0	0	-	0
Cn1ncc(Br)c1C(=O)NC1C2CC3CC(C2)CC1C3 (configuration not stated)	0	0	-30	0	0	-
Cc1[nH]n(-c2cccc(Cl)c2)c(=O)c1C=NCC(C)C	-	0	-20.9	0	0	-
COc1ccc(C2NC(=O)NC(C)=C2C(=O)Nc2cccc(C)c2C)cc1 (configuration not stated)	0	0	0	60.1	0	0
COc1ccccc1S(=O)(=O)N[C@H]1C=C[C@H](CC(=O)NCc2cccc(F)c2)O[C@H]1CO	-	0	0	28.4	0	0
Cc1ccnc(Nc2nc(-c3ccc(O)c(O)c3)cs2)c1	0	40.9	0	0	0	0
Cc1cccc(C2c3[nH]c4ccccc4c3CCN2Cc2cccn2-c2ncccn2)c1 (configuration not stated)	0	31.0	0	0	0	-
CCCNC(=O)Nc1ccc2c(c1)C(=O)N(C)C[C@@H](OC)[C@@H](C)CN(C(=O)c1ccccc1F)[C@@H](C)CO2	-	0	0	0	0	0
OC(c1ccccc1)(c1ccccc1)C1CCN(CCCOc2cccc(F)c2)CC1	-	-	0	56.4	0	-
CN1CCN(C2Cc3ccccc3Sc3ccc(Cl)cc32)CC1 (configuration not stated)	0	0	-	0	0	0
CC1CCN(C(=S)NC(=O)c2cccs2)CC1	0	0	-22	0	0	-
COc1cc(CN2CC3(CN(C)C3)c3c([nH]c4cc(OC)ccc34)[C@@H]2CO)cc(OC)c1	-	0	0	0	0	-
C[C@H](NC(=O)N(C)C[C@@H]1OCc2ccccc2-c2c(n(C)c3ccccc23)C(=O)N([C@@H](C)CO)C[C@@H]1C)c1ccccc1	-	0	0	0	0	0
COCC(=O)N1C[C@@H](C)[C@H](OC)CN(C)C(=O)c2cc(NC(=O)c3cnccn3)ccc2OC[C@@H]1C	-	0	0	0	0	0
CCCN1C[C@@H](C)[C@@H](OC)CN(C)C(=O)c2cc(NS(=O)(=O)c3ccccc3)ccc2OC[C@H]1C	-	0	0	0	0	0
